Test results taken from ChEMBL document CHEMBL5620421, “2,6-Disubstituted 7-(naphthalen-2-ylmethyl)-7H-purines as a new class of potent antitubercular agents inhibiting DprE1” (Eur J Med Chem, 2023).

Key:
Assay type in all cases: functional
Conditions in all cases: time 14-21 day
[1] = test system: Mycobacterium tuberculosis; experiment: (§1) Antimycobacterial activity against isoniazid/ethambutol/rifampin/streptomycin/amikacin/gentamicin/clofazimine/ofloxacin resistant MDR/XDR clinical isolate Mycobacterium tuberculosis PRAHA 131 assessed as inhibition of mycobacterial growth measured after 14 to 21 days of incubation by Sulas semisynthetic medium based assay
Summary of the method: (§2)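 Clinical MDR/XDR M. tuberculosis isolates were tested by the Sula's semisynthetic medium micromethod. Compounds in DMSO at 1000 to 0.5 μmol/L, in twofold-type steps. Incubation at 37 °C, read at 14 and 21 days. MIC99 is the lowest concentration inhibiting >99% of growth. Drug resistance or susceptibility of each isolate is to amikacin, clofazimine, gentamicin, ofloxacin, streptomycin and the others listed.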

[2] = test system: Mycobacterium tuberculosis; experiment: as §1, with “4” for “131”; summary of the method: as §2
[3] = test system: Mycobacterium tuberculosis; experiment: as §1, with “7357/1998” for “PRAHA 131”; summary of the method: as §2
[4] = test system: Mycobacterium tuberculosis; experiment: as §1, with “9449/2007” for “PRAHA 131”; summary of the method: as §2
[5] = test system: Mycobacterium tuberculosis; experiment: as §1, with “234/2005” for “PRAHA 131”; summary of the method: as §2
[6] = test system: Mycobacterium tuberculosis; experiment: as §1, with “8666/2010” for “PRAHA 131”; summary of the method: as §2
[7] = test system: Mycobacterium tuberculosis; experiment: as §1, with “1” for “131”; summary of the method: as §2

Row | Compound | MIC99 [1] [µM] | MIC99 [2] [µM] | MIC99 [3] [µM] | MIC99 [4] [µM] | MIC99 [5] [µM] | MIC99 [6] [µM] | MIC99 [7] [µM]
1 | NCC[C@H](O)C(=O)N[C@@H]1C[C@H](N)[C@@H](O[C@H]2O[C@H](CN)[C@@H](O)[C@H](O)[C@H]2O)[C@H](O)[C@H]1O[C@H]1O[C@H](CO)[C@@H](O)[C@H](N)[C@H]1O [AMIKACIN] | > 32 |  |  |  |  |  | 
2 | CC1COc2c(N3CCN(C)CC3)c(F)cc3c(=O)c(C(=O)O)cn1c23 (stereo not given) [OFLOXACIN] |  | > 16 |  |  |  |  | 
3 | CO[C@H]1/C=C/O[C@@]2(C)Oc3c(C)c(O)c4c(O)c(c(/C=N/N5CCN(C)CC5)c(O)c4c3C2=O)NC(=O)/C(C)=C\C=C\[C@H](C)[C@H](O)[C@@H](C)[C@@H](O)[C@@H](C)[C@H](OC(C)=O)[C@@H]1C [RIFAMPIN] | > 8 | > 8 | > 8 | > 8 | > 8 | > 8 | > 8
4 | CN[C@@H]1[C@H](O[C@H]2[C@H](O[C@H]3[C@H](O)[C@@H](O)[C@H](N=C(N)N)[C@@H](O)[C@@H]3N=C(N)N)O[C@@H](C)[C@]2(O)C=O)O[C@@H](CO)[C@H](O)[C@H]1O [STREPTOMYCIN] | > 32 | > 32 | > 32 | > 32 |  | > 32 | 
5 | GENTAMICIN | > 8 |  |  |  |  |  | 
